Source: ChEMBL document CHEMBL4393724, “Betulin-1,4-quinone hybrids: Synthesis, anticancer activity and molecular docking study with NQO1 enzyme” (Eur J Med Chem, 2019)

Assays:
Format in all cases: functional, cell-based
[1] = tested on: COLO-829; test: Antiproliferative activity against human COLO829 cells assessed as reduction in cell viability incubated for 72 hrs by WST1 assay
[2] = tested on: C32; test: Antiproliferative activity against human C32 cells assessed as reduction in cell viability incubated for 72 hrs by WST1 assay
Summary of the method: (§1)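 Cells held at 37 °C under 5% CO2 and seeded at 5 × 10^4 cells/well in DMEM with 10% FCS plus streptomycin and penicillin. Compounds were dissolved in DMSO and exposed for 72 h. WST-1 formazan was read at 450 nm. IC50 was derived from the mean ± SD of at least three independent experiments run in triplicate. Cisplatin served as reference.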

[3] = tested on: MDA-MB-231; test: Antiproliferative activity against human MDA-MB-231 cells assessed as reduction in cell viability incubated for 72 hrs by WST1 assay
[4] = tested on: T47D; test: Antiproliferative activity against human T47D cells assessed as reduction in cell viability incubated for 72 hrs by WST1 assay
[5] = tested on: MCF7; test: Antiproliferative activity against human MCF7 cells assessed as reduction in cell viability incubated for 72 hrs by WST1 assay; summary of the method: as §1
[6] = tested on: SNB-19; test: Antiproliferative activity against human SNB19 cells assessed as reduction in cell viability incubated for 72 hrs by WST1 assay
[7] = tested on: A549; test: Antiproliferative activity against human A549 cells assessed as reduction in cell viability incubated for 72 hrs by WST1 assay; summary of the method: as §1
[8] = Homo sapiens, COLO-829, 72 h, read-out: IC50
[9] = Homo sapiens, MDA-MB-231, 72 h, read-out: IC50
[10] = Homo sapiens, T47D, 72 h, read-out: IC50
[11] = Homo sapiens, MCF7, 72 h, read-out: IC50
[12] = Homo sapiens, A549, 72 h, read-out: IC50
[13] = Homo sapiens, C32, 72 h, read-out: IC50
[14] = Homo sapiens, SNB-19, 72 h, read-out: IC50

IC50 [1, 8] [µM] | IC50 ([3]; mda-mb-231) | IC50 ([4]; t47d) | IC50 ([5]; mcf7) | IC50 ([1]; colo-829) | IC50 [3, 9] [µM] | IC50 [4, 10] [µM] | IC50 [5, 11] [µM] | IC50 [7, 12] [µM] | SMILES | IC50 ([2]; c32) | IC50 ([6]; snb-19) | IC50 ([7]; a549) | IC50 [2, 13] [µM] | IC50 [6, 14] [µM]
93.8 |  | Not Active |  |  | 5.88 |  | 89.3 | 0.64 | C=C(C)[C@@H]1CC[C@]2(COC3=C(Cl)C(=O)c4ccc(C)nc4C3=O)CC[C@]3(C)[C@H](CC[C@@H]4[C@@]5(C)CC[C@H](OC(C)=O)C(C)(C)[C@@H]5CC[C@]43C)[C@@H]12 |  | Not Active |  | 1.33 | 
 |  | Not Active |  | Not Active | 36.9 |  | 18 | 18.4 | C#CC(=O)OC[C@]12CC[C@@H](C(=C)C)[C@@H]1[C@H]1CC[C@@H]3[C@@]4(C)CC[C@H](OC5=C(Cl)C(=O)c6ccc(C)nc6C5=O)C(C)(C)[C@@H]4CC[C@@]3(C)[C@]1(C)CC2 | Not Active |  |  |  | 10.8
0.12 |  |  |  |  | 0.11 | 10.3 | 0.94 | 0.84 | C=C(COC1=C(Cl)C(=O)c2ccc(C)nc2C1=O)[C@@H]1CC[C@]2(COC(C)=O)CC[C@]3(C)[C@H](CC[C@@H]4[C@@]5(C)CC[C@H](OC(C)=O)C(C)(C)[C@@H]5CC[C@]43C)[C@@H]12 |  | Not Active |  | 1.14 | 
1.08 | Not Active |  |  |  |  | 12.6 | 71.4 | 1.15 | C=C(C)[C@@H]1CC[C@]2(COC3=C(Cl)C(=O)c4ccccc4C3=O)CC[C@]3(C)[C@H](CC[C@@H]4[C@@]5(C)CC[C@H](OC(C)=O)C(C)(C)[C@@H]5CC[C@]43C)[C@@H]12 |  |  |  | 13.8 | 3.38
 | Not Active |  | Not Active | Not Active |  | 86.8 |  | 13.5 | C=C(C)[C@@H]1CC[C@]2(COC(C)=O)CC[C@]3(C)[C@H](CC[C@@H]4[C@@]5(C)CC[C@H](OC6=C(Cl)C(=O)c7cccnc7C6=O)C(C)(C)[C@@H]5CC[C@]43C)[C@@H]12 | Not Active | Not Active |  |  | 
 | Not Active | Not Active |  | Not Active |  |  | 96.8 | 14.3 | C=C(C)[C@@H]1CC[C@]2(COC3=C(Cl)C(=O)c4cccnc4C3=O)CC[C@]3(C)[C@H](CC[C@@H]4[C@@]5(C)CC[C@H](OC(C)=O)C(C)(C)[C@@H]5CC[C@]43C)[C@@H]12 | Not Active | Not Active |  |  | 
 |  |  |  | Not Active | 6.77 | 96.1 | 36.6 | 1.28 | C#CC(=O)OC[C@]12CC[C@@H](C(=C)C)[C@@H]1[C@H]1CC[C@@H]3[C@@]4(C)CC[C@H](OC5=C(Cl)C(=O)c6ccccc6C5=O)C(C)(C)[C@@H]4CC[C@@]3(C)[C@]1(C)CC2 |  | Not Active |  | 1.04 | 
95.5 |  |  |  |  | 80.4 | 13.2 | 94.8 | 8.58 | C=C(C)[C@@H]1CC[C@]2(COC3=C(Cl)C(=O)c4cccnc4C3=O)CC[C@]3(C)[C@H](CC[C@@H]4[C@@]5(C)CC[C@H](O)C(C)(C)[C@@H]5CC[C@]43C)[C@@H]12 | Not Active | Not Active |  |  | 
1.13 |  |  | Not Active |  | 11 | 90.4 |  | 1.62 | C=C(C)[C@@H]1CC[C@]2(COC3=C(Cl)C(=O)c4ccc(C)nc4C3=O)CC[C@]3(C)[C@H](CC[C@@H]4[C@@]5(C)CC[C@H](O)C(C)(C)[C@@H]5CC[C@]43C)[C@@H]12 |  | Not Active |  | 12.7 | 

The next lines start with the compound.

SMILES | IC50 [1, 8] [µM] | IC50 ([3]; mda-mb-231) | IC50 ([4]; t47d) | IC50 ([5]; mcf7) | IC50 ([1]; colo-829) | IC50 [3, 9] [µM] | IC50 [4, 10] [µM] | IC50 [5, 11] [µM] | IC50 [7, 12] [µM] | IC50 ([2]; c32) | IC50 ([6]; snb-19) | IC50 ([7]; a549) | IC50 [2, 13] [µM] | IC50 [6, 14] [µM]
O=C1C(Cl)=C(Cl)C(=O)c2ccccc21 [Dichlon] | 37.9 | Not Active | Not Active | Not Active |  |  |  |  |  | Not Active | Not Active | Not Active |  | 
C=C(C)[C@@H]1CC[C@]2(CO)CC[C@]3(C)[C@H](CC[C@@H]4[C@@]5(C)CC[C@H](O)C(C)(C)[C@@H]5CC[C@]43C)[C@@H]12 [BETULIN] |  |  |  |  | Not Active | 96.2 | 20.7 | 43.9 | 59.7 | Not Active | Not Active |  |  | 
Cc1ccc2c(n1)C(=O)C(Cl)=C(Cl)C2=O | 26.4 | Not Active | Not Active | Not Active |  |  |  |  |  | Not Active | Not Active | Not Active |  | 
C=C(COC1=C(Cl)C(=O)c2cccnc2C1=O)[C@@H]1CC[C@]2(COC(C)=O)CC[C@]3(C)[C@H](CC[C@@H]4[C@@]5(C)CC[C@H](OC(C)=O)C(C)(C)[C@@H]5CC[C@]43C)[C@@H]12 | 0.13 |  |  |  |  | 60.4 | 12.8 | 11.6 | 3.3 |  |  |  | 22.9 | 62.5
C=C(COC1=C(Cl)C(=O)c2ccccc2C1=O)[C@@H]1CC[C@]2(COC(C)=O)CC[C@]3(C)[C@H](CC[C@@H]4[C@@]5(C)CC[C@H](OC(C)=O)C(C)(C)[C@@H]5CC[C@]43C)[C@@H]12 |  |  | Not Active | Not Active | Not Active | 61.2 |  |  | 53.9 |  | Not Active |  | 24.7 | 
C=C(C)[C@@H]1CC[C@]2(COC3=C(Cl)C(=O)c4ccccc4C3=O)CC[C@]3(C)[C@H](CC[C@@H]4[C@@]5(C)CC[C@H](O)C(C)(C)[C@@H]5CC[C@]43C)[C@@H]12 |  | Not Active |  | Not Active | Not Active |  | 1.47 |  | 10.6 | Not Active |  |  |  | 9.49
